Measured values from PMC5668642 (Biochemistry and Biophysics Reports, 2015).

Tests used:
AKT1-PH domain [1] = molecular target: T1, AKT1-PH domain (Homo sapiens, UniProt P31749); test: Competitive surface plasmon resonance assay, PI; assay type: binding; conditions: for inhibition at 5 µM: read-out: Relative inhibitory activity (%), PI(3,4,5)P3/AKT1-PH
Procedure, shortened: (§1)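 L1 chip, 25 °C, 20 mM HEPES pH 7.4, 0.16 M KCl, 30 µL/min. Active surface PC/PE/PS/PIP (57:20:20:3): PI(4,5)P2 for rat PLCδ1-PH (1-131), PI(3,4,5)P3 for human AKT1-PH (1-121) and mouse GRP1-PH (1-127), PI(3,4)P2 for human TAPP1-PH (180-305). BSA-blocked PC/PE/PS reference. Domain (500 nM) preincubated 30 min with compound (0–20 or 0–200 µM). % inhibition from RU at 180 s; IC50 by Langmuir fit; triplicates.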

PLCδ1-PH domain [2] = molecular target: T2, PLCδ1-PH domain (Rattus norvegicus, UniProt P10688); test: Competitive surface plasmon resonance assay, PI; assay type: binding; conditions: for inhibition at 5 µM: pH 7.4, read-out: Relative inhibitory activity (%), PI(4,5)P2/PLCδ1-PH
T2 sequence (P10688 1-131): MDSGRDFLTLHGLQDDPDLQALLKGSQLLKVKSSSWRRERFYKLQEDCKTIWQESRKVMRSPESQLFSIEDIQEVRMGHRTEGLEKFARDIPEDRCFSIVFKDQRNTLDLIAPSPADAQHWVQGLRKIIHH
Procedure, shortened: as §1

TAPP1-PH domain = TAPP1-PH domain (Homo sapiens, UniProt Q9HB21); test: Competitive surface plasmon resonance assay, PI; assay type: binding; conditions: for inhibition at 5 µM: read-out: Relative inhibitory activity (%), PI(3,4)P2/TAPP1-PH
Procedure, shortened: as §1

GRP1-PH domain = molecular target: T3, GRP1-PH domain (Mus musculus, UniProt O08967); test: Competitive surface plasmon resonance assay, PI; assay type: binding; conditions: for inhibition at 5 µM: read-out: Relative inhibitory activity (%), PI(3,4,5)P3/GRP1-PH
T3 sequence (O08967 264-380 limits assumed): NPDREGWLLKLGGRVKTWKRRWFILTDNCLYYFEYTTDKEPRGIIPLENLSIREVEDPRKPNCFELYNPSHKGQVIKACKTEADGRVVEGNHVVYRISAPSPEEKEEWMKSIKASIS
Procedure, shortened: as §1

PLCδ1-PH domain [3] = molecular target: T2, PLCδ1-PH domain; test: Competitive protein-to-membrane FRET displacement assay; assay type: binding
Procedure, shortened: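 Rat PLCδ1-PH (1-131) is prebound to excess PC/PE/PS/dPE/PI(4,5)P2 (56:20:20:1:3) vesicles (100 µM total lipid) in 20 mM Tris pH 7.4, 0.16 M NaCl, at room temperature. Compound is titrated 0–70 µM. Protein-to-membrane FRET is read at ex 280/em 505 nm, corrected for PC/PE/PS/dPE (59:20:20:1) vesicles, dilution and dPE background. Apparent KI comes from a nonlinear least-squares fit.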

PLCδ1-PH domain [4] = molecular target: T2, PLCδ1-PH domain; test: Liposome pull-down assay, PI; assay type: binding; conditions: protein 50 μM; compound 100 μM; PC/PE/PS/PI(4,5)P2 (57:20:20:3)
Procedure, shortened: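 Sucrose-loaded PC/PE/PS/PI(4,5)P₂ vesicles made by sonication and extrusion, pelleted at 100,000g, and resuspended in 20 mM Tris pH 7.4 with 100 mM KCl and 5 mM MgCl₂. Rat PLCδ1-PH domain incubated with vesicles (40 µg in 100 µL) for 30 min with 0.3 mg/mL BSA, with or without test compound; PC/PE/PS vesicles as control. Spun at 100,000g for 30 min at 4 °C; supernatant and pellet run on Coomassie-stained SDS-PAGE.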

AKT1-PH domain [5] = molecular target: T1, AKT1-PH domain; test: Liposome pull-down assay, PI; assay type: binding; conditions: protein 50 μM; compound 100 μM; PC/PE/PS/PI(3,4,5)P3 (57:20:20:3)
Procedure, shortened: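 Human AKT1-PH (1-121) is incubated 30 min with 40 µg sucrose-loaded, sonicated/extruded vesicles (± compound) in 20 mM Tris pH 7.4, 100 mM KCl, 5 mM MgCl2, 0.3 mg/mL BSA. Vesicles were pelleted beforehand at 100,000g, 4 °C. Bound and free protein are separated at 100,000g, 30 min, 4 °C. Supernatant and pellet are run on Coomassie-stained SDS-PAGE.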

[6] = system: GFP-tagged PLCδ1-PH domain in A549 cells; test: Cellular translocation of GFP-tagged PLCδ1-PH domain; assay type: cell-based, Human; conditions: 0–100 μM, 30 min
Procedure, shortened: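 A549 cells grown on coverslips in RPMI-1640 with 10% heat-inactivated FBS and penicillin/streptomycin at 37 °C, 5% CO₂. Transfected 24 h after seeding with GFP-PLCδ1-PH using polyethylenimine in Opti-MEM, then returned to complete medium after 24 h. Cells washed into serum-free medium and exposed to test compound (5–100 µM; DMSO <5%) for 30 min. PBS-washed, fixed in 4% paraformaldehyde for 15 min, and imaged by confocal at 488 nm excitation.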

PLCδ1-PH domain [7] = molecular target: T2, PLCδ1-PH domain; test: Isothermal titration calorimetry, PLCδ1-PH domain; assay type: binding; conditions: 25 °C; 20 mM HEPES pH 7.4, 0.16 M KCl
Procedure, shortened: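 Rat PLCδ1-PH domain (residues 1–131, E. coli BL21-DE3) at 200 μM, dialysed into 20 mM HEPES pH 7.4 with 0.16 M KCl. Titrated at 25 °C, 500 rpm, with 20 × 2 µL injections at 2.0 min intervals of test compound (2 mM) dissolved in the final dialysate. ΔG derived as ΔH − TΔS.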

AKT1-PH domain [8] = molecular target: T1, AKT1-PH domain; test: Isothermal titration calorimetry, AKT1-PH domain; assay type: binding; conditions: 25 °C
Procedure, shortened: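 Human AKT1-PH domain (residues 1–121, E. coli BL21-DE3) in the sample cell at 25 °C, 500 rpm. Titrated with 20 × 2 µL injections of test compound (2 mM) at 2.0 min intervals. ΔG derived as ΔH − TΔS.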

PLCδ1-PH domain [9] = molecular target: T2, PLCδ1-PH domain; test: Circular dichroism of PLCδ1-PH domain with compounds; conditions: PLCδ1-PH 1 μM; 10 mM phosphate, 10 mM NaCl, pH 7.2
Procedure, shortened: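 Rat PLCδ1-PH domain (residues 1-131, expressed in E. coli BL21-DE3) is scanned by far-UV CD from 190 to 245 nm, alone and with test compounds present.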

T1 sequence (P31749 1-121): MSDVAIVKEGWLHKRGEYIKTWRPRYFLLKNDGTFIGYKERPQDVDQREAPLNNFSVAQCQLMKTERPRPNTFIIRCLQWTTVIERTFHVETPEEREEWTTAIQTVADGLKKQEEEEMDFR
Chain of TAPP1-PH domain (Q9HB21 180-305): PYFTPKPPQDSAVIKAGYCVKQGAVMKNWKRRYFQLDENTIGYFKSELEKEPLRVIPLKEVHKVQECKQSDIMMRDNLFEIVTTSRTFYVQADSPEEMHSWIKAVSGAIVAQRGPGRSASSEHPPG

| inhibition at 5 µM (AKT1-PH domain [1]) [%] | IC50 (PLCδ1-PH domain [2]) [nM] | inhibition at 5 µM (PLCδ1-PH domain [2]) [%] | IC50 (TAPP1-PH domain) [nM] | inhibition at 5 µM (TAPP1-PH domain) [%] | IC50 (AKT1-PH domain [1]) [nM] | IC50 (GRP1-PH domain) [nM] | inhibition at 5 µM (GRP1-PH domain) [%] | Ki (PLCδ1-PH domain [3]) [nM] | Inhibition of PI(3,4,5)P3/AKT1-PH domain interaction (SDS-PAGE) (AKT1-PH domain [5]) | Change in secondary structural pattern of PLCδ1-PH domain (far UV-CD) (PLCδ1-PH domain [9]) | Effect on PLCδ1-PH domain binding to PC/PE/PS/PI(4,5)P2 liposome (PLCδ1-PH domain [2]; competitive SPR, negative control, data not shown) | SMILES | Inhibition of PLCδ1-PH domain binding to PI(4,5)P2 containing liposomes (SDS-PAGE) (PLCδ1-PH domain [4]) | Displacement of PLCδ1-PH domain from plasma membrane (confocal images) [6] | ITC titration behaviour with PLCδ1-PH domain (PLCδ1-PH domain [7]) | ITC titration behaviour with AKT1-PH domain (AKT1-PH domain [8]) |
| --- | --- | --- | --- | --- | --- | --- | --- | --- | --- | --- | --- | --- | --- | --- | --- | --- |
| 4 ± 1 |  |  |  |  |  |  |  |  |  |  |  | CCOC(=O)Cn1cc(CO)nn1 [CIP-3] |  |  |  |  |
| 44 ± 2 | 113 ± 7 | 83 ± 4 | 647 ± 33 | 18 ± 2 | 175 ± 21 | 145 ± 11 | 56 ± 3 | 60400 | more strongly than compound CIP-4 | almost no change |  | O=[N+]([O-])c1ccc(Cn2cc(CO)nn2)cc1 [CIP-1] | not that efficient in displacing the PLCδ1-PH domain | extent of displacement of PLCδ1-PH domain from PM is lowered | exothermic reaction with one-step binding mechanism | exothermic reaction with two-step binding mechanism |
| 55 ± 2 | 159 ± 11 | 62 ± 3 | 106 ± 8 | 41 ± 4 | 315 ± 32 | 216 ± 9 | 58 ± 5 |  |  |  |  | OCc1cn(Cc2ccccc2)nn1 [CIP-2] |  |  |  |  |
|  |  |  |  |  |  |  |  |  |  |  | did not affect | Cn1cc(CO)nn1 [(1-methyl-1H-1,2,3-triazol-4-yl)methanol, reference compound] |  |  |  |  |
